Source: ChEMBL document CHEMBL1148788 (J Med Chem, 2007)
Several values for one entry are separate records, joined by “and”; a condition that tells them apart may be missing. Equal values may be shown once. Activity calls are given as the source filed them. The rule behind the calls is not given here.

Columns and labels:
[1] = test system: tsA201; experiment: Displacement of [3H]methyllycaconitine from chimeric alpha-7nAChR Y93A mutant/5HT3A receptor in tsA201 cells; format: cell-based; conditions: Homo sapiens
Procedure, shortened: (§1)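 tsA-201 cells transiently transfected with 4 µg WT or mutant α7/5-HT3A chimera and assayed 2 days later. Membranes washed twice at 50000g in 50 mM Tris-HCl pH 7.2. Incubated with 0.5 nM [3H]MLA and compound for 2.5 h at room temperature with shaking; nonspecific binding with 5 mM (S)-nicotine. PEI-soaked GF/C filtration, scintillation counting. Ki derived; duplicate, 3–7 experiments.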

[2] = biological target: T1, Neuronal acetylcholine receptor; alpha3/beta4 (Rattus norvegicus, UniProt P04757+P12392); experiment: Antagonist activity at rat alpha3beta4 nAChR expressed in HEK293 cells by FMP assay; format: functional, cell-based, Homo sapiens; conditions: read-out: IC50
[3] = biological target: Neuronal acetylcholine receptor; alpha4/beta4 (Rattus norvegicus, UniProt P09483+P12392); experiment: Displacement of [3H]epibatidine from recombinant rat alpha-4-beta-4 nAChr in HEK293 cell line; format: cell-based
[4] = Displacement of [3H]methyllycaconitine from chimeric alpha-7nAChR Y195F mutant/5HT3A receptor in tsA201 cells; format: cell-based, Homo sapiens; procedure, shortened: as §1
[5] = biological target: T1, Neuronal acetylcholine receptor; alpha3/beta4; experiment: Displacement of [3H]epibatidine from recombinant rat alpha-3-beta-4 nAChr in HEK293 cell line; format: cell-based
[6] = cells; format: functional, cell-based; conditions: Homo sapiens, HEK293
[7] = biological target: Neuronal acetylcholine receptor; alpha4/beta2 (Rattus norvegicus, UniProt P09483+P12390); experiment: Displacement of [3H]epibatidine from rat recombinant alpha-4-beta-2 nAChR in HEK293 cell line; format: cell-based
[8] = biological target: T2, Neuronal acetylcholine receptor subunit alpha-7 (Homo sapiens, UniProt P36544); experiment: Displacement of [3H]methyllycaconitine from human alpha-7 in tsA201 cells coexpressed with 5HT3A receptor; format: cell-based
Target sequence in this assay (P36544 whole entry): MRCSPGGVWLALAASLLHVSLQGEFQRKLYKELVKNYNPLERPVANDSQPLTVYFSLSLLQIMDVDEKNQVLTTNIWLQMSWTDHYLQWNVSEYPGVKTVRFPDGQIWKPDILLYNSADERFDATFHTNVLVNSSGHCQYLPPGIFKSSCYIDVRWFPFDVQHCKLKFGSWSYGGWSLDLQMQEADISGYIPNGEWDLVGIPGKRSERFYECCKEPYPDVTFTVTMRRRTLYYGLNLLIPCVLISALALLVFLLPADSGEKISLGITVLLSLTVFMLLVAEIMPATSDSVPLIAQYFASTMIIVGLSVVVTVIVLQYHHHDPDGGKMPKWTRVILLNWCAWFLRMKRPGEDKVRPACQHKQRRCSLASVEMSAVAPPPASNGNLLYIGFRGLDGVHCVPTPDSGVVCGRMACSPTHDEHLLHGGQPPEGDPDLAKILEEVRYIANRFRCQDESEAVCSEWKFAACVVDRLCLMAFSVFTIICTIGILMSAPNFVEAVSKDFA

[9] = Antagonist activity at human alpha-7 nAChR Y188A mutant coexpressed with human Ric3 in tsA201 cells by FMP assay; format: functional, cell-based
[10] = Displacement of [3H]methyllycaconitine from chimeric alpha-7nAChR D197A mutant/5HT3A receptor in tsA201 cells; format: cell-based, Homo sapiens; procedure, shortened: as §1
[11] = Antagonist activity at human alpha-7 nAChR Y195A mutant coexpressed with human Ric3 in tsA201 cells by FMP assay; format: functional, cell-based
[12] = Displacement of [3H]methyllycaconitine from chimeric alpha-7nAChR S150A mutant/5HT3A receptor in tsA201 cells; format: cell-based, Homo sapiens; procedure, shortened: as §1
[13] = test system: tsA201; experiment: Displacement of [3H]methyllycaconitine from chimeric alpha-7nAChR W149Y mutant/5HT3A receptor W149Y mutant in tsA201 cells; format: cell-based; conditions: Homo sapiens; procedure, shortened: as §1
[14] = test system: tsA201; experiment: Displacement of [3H]methyllycaconitine from chimeric alpha-7nAChR W149A mutant/5HT3A receptor in tsA201 cells; format: cell-based; conditions: Homo sapiens; procedure, shortened: as §1
[15] = Displacement of [3H]methyllycaconitine from chimeric alpha-7nAChR S148A mutant /5HT3A receptor in tsA201 cells; format: cell-based, Homo sapiens; procedure, shortened: as §1
[16] = Displacement of [3H]methyllycaconitine from chimeric alpha7nAChR K145A mutant/5HT3A receptor in tsA201 cells; format: cell-based, Homo sapiens; procedure, shortened: as §1
[17] = Displacement of [3H]methyllycaconitine from chimeric alpha7nAChR Y195A mutant/5HT3A receptor in tsA201 cells; format: cell-based, Homo sapiens; procedure, shortened: as §1
[18] = Displacement of [3H]methyllycaconitine from chimeric alpha7nAChR R79A mutant/5HT3A receptor R79A mutant in tsA201 cells; format: cell-based, Homo sapiens; procedure, shortened: as §1
[19] = biological target: T3, Glycine receptor subunit alpha-1 (Homo sapiens, UniProt P23415); experiment: Antagonist activity at human glycine alpha-1 receptor in HEK293 cells by FMP assay; format: functional, cell-based
T3 sequence (P23415 whole entry): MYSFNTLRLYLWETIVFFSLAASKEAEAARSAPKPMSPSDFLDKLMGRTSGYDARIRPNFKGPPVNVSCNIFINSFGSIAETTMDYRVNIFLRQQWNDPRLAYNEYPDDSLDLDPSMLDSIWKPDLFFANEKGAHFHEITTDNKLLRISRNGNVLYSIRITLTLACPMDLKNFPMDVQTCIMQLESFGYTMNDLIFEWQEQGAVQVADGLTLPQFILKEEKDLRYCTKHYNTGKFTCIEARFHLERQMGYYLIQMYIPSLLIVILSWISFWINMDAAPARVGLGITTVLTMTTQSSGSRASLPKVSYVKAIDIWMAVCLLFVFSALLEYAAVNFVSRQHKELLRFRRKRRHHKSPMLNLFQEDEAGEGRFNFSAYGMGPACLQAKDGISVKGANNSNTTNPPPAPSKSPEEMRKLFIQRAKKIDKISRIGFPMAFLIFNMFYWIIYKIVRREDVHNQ

[20] = biological target: T2, Neuronal acetylcholine receptor subunit alpha-7
Target sequence in this assay (P36544 whole entry): as the sequence (P36544 whole entry) above

[21] = Antagonist activity at human alpha7 nAChR W149Y mutant co-expressed with human Ric3 in tsA201 cells by FMP assay; format: functional, cell-based
[22] = Displacement of [3H]methyllycaconitine from chimeric alpha7nAChR W55Y mutant/5HT3A receptor in tsA201 cells; format: cell-based, Homo sapiens; procedure, shortened: as §1
[23] = Displacement of [3H]methyllycaconitine from chimeric alpha-7nAChR K145R mutant /5HT3A receptor in tsA201 cells; format: cell-based, Homo sapiens; procedure, shortened: as §1
[24] = Displacement of [3H]methyllycaconitine from chimeric alpha-7nAChR Y168A mutant/5HT3A receptor in tsA201 cells; format: cell-based, Homo sapiens; procedure, shortened: as §1
[25] = test system: tsA201; experiment: Displacement of [3H]methyllycaconitine from chimeric alpha-7nAChR W55A/Y195A mutant /5HT3A receptor in tsA201 cells; format: cell-based; conditions: Homo sapiens; procedure, shortened: as §1
[26] = Antagonist activity at human alpha7nAChR Y93A mutant co-expressed with human Ric3 in tsA201 cells by FMP assay; format: functional, cell-based
[27] = test system: tsA201; experiment: Displacement of [3H]methyllycaconitine from chimeric alpha-7nAChR Y188A mutant/5-HT3A receptor in tsA201 cells; format: cell-based; conditions: Homo sapiens; procedure, shortened: as §1
[28] = biological target: T2, Neuronal acetylcholine receptor subunit alpha-7; experiment: Displacement of [3H]methyllycaconitine from alpha7 nAChR in tsA201 cells co-expressed with Ric3; format: cell-based
Target sequence in this assay (P36544 whole entry): as the sequence (P36544 whole entry) above

[29] = biological target: T2, Neuronal acetylcholine receptor subunit alpha-7; experiment: Displacement of [3H]methyllycaconitine from chimeric alpha7nAChR/5HT3A in tsA201 cells; format: cell-based
Target sequence in this assay (P36544 23-502 limits assumed): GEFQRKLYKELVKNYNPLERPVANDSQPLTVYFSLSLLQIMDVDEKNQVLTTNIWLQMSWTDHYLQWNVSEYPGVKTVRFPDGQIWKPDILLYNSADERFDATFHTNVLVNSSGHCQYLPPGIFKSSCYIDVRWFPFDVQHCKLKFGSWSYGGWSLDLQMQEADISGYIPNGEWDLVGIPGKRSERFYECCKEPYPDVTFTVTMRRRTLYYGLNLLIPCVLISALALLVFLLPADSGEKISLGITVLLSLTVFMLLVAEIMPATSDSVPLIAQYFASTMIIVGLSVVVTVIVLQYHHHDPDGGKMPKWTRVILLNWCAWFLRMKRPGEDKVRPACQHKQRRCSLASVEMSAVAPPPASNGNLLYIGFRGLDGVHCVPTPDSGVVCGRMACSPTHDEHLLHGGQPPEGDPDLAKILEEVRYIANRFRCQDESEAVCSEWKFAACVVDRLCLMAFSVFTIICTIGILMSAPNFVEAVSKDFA

[30] = biological target: T4, 5-hydroxytryptamine receptor 3A (Homo sapiens, UniProt P46098); experiment: Antagonist activity at human 5HT3A receptor expressed in HEK293 cells by FMP assay; format: functional, cell-based; conditions: read-out: IC50
T4 sequence (P46098 whole entry): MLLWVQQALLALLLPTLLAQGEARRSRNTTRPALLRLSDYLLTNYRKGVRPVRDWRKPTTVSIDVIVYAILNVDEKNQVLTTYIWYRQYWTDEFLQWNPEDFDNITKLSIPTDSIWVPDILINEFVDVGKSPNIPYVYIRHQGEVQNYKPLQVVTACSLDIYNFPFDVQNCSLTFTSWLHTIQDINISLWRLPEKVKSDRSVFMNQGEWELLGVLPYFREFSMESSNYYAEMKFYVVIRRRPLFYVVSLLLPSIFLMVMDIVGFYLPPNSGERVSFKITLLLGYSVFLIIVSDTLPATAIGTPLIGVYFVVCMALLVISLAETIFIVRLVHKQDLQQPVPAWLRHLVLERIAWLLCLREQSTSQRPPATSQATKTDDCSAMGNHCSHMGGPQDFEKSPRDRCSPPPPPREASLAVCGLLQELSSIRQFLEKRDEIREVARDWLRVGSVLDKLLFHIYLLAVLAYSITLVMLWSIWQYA

[31] = Displacement of [3H]methyllycaconitine from chimeric alpha-7nAChR W55A mutant /5HT3A receptor in tsA201 cells; format: cell-based, Homo sapiens; procedure, shortened: as §1
[32] = Displacement of [3H]methyllycaconitine from chimeric alpha-7nAChR N107A mutant/5HT3A receptor in tsA201 cells; format: cell-based, Homo sapiens; procedure, shortened: as §1
[33] = biological target: T2, Neuronal acetylcholine receptor subunit alpha-7; experiment: Antagonist activity at human alpha-7 nAChR in tsA201 cells coexpressed with Ric3 by FMP assay; format: functional, cell-based
Target sequence in this assay (P36544 whole entry): as the sequence (P36544 whole entry) above

[34] = biological target: T4, 5-hydroxytryptamine receptor 3A; experiment: Displacement of [3H]GR65630 from human 5HT3A receptor in HEK293 cells; format: cell-based

Neuronal acetylcholine receptor; alpha4/beta2, sequence (P09483 whole entry): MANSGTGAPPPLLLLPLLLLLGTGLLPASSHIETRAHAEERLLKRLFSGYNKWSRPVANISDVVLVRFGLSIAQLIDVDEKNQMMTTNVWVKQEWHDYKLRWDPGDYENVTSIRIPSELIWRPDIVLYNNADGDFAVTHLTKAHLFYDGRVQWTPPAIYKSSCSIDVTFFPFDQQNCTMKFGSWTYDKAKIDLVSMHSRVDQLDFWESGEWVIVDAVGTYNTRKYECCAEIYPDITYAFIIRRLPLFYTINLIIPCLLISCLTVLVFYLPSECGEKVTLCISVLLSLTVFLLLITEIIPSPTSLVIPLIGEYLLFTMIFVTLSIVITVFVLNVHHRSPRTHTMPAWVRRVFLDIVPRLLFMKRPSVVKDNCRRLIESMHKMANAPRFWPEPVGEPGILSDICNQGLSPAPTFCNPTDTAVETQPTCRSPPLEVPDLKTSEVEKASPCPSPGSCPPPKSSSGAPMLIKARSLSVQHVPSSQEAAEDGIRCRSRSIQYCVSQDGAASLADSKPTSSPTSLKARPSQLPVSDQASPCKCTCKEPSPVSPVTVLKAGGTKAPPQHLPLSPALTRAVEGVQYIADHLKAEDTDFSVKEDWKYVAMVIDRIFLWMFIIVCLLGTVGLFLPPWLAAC
Neuronal acetylcholine receptor; alpha4/beta2, sequence (P12390 whole entry): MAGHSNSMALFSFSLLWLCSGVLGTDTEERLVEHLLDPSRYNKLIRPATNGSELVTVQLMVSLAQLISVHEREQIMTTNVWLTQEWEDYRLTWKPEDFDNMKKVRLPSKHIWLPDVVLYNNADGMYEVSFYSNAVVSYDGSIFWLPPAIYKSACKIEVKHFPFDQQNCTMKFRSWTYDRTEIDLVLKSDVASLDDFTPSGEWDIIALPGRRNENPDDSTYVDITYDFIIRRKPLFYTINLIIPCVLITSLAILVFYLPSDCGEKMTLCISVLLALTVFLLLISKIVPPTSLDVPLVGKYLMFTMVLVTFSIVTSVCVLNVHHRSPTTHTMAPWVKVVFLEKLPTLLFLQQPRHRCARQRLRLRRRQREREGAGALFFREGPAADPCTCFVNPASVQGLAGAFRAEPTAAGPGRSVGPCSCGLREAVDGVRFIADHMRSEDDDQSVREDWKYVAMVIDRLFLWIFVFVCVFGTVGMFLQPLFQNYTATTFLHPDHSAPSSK
Neuronal acetylcholine receptor; alpha4/beta4, sequence (P09483 whole entry): as the sequence (P09483 whole entry) above
Neuronal acetylcholine receptor; alpha4/beta4, sequence (P12392 whole entry): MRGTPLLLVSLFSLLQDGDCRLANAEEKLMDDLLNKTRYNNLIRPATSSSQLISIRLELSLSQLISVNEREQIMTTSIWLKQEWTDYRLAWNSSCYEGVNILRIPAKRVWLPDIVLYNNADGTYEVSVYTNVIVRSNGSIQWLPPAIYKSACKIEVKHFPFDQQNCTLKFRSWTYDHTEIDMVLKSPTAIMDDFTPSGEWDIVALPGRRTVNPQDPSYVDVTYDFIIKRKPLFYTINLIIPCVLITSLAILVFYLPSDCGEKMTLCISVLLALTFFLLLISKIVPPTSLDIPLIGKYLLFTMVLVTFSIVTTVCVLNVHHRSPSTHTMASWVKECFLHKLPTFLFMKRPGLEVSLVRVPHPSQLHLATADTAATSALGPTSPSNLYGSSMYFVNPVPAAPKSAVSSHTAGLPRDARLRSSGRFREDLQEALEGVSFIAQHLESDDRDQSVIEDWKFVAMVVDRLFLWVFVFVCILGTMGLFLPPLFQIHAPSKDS
T1 sequence (P04757 whole entry): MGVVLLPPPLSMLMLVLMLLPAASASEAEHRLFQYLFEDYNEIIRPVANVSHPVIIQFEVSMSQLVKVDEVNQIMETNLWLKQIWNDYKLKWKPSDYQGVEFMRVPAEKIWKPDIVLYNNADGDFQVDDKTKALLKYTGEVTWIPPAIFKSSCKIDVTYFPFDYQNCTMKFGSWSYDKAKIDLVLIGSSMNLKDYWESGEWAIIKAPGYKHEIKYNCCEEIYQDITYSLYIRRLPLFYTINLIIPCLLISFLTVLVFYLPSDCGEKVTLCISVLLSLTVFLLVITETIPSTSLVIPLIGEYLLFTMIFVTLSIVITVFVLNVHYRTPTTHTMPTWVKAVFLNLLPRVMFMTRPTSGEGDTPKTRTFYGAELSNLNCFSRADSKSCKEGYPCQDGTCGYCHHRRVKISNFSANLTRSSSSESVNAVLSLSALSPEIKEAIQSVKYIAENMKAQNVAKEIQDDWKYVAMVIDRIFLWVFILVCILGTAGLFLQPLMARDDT
T1 sequence (P12392 whole entry): as the sequence (P12392 whole entry) above

For `C1=CC([N+]23CC[C@@H]4[C@@H]5[C@@H]6[C@@H](OCC=C(C2)[C@@H]6C[C@@H]43)N2c3ccccc3[C@@]34CC[N+]6(C7C=CCCC7)CC7=CCO[C@H]([C@@H]([C@H]23)[C@H]7C[C@@H]46)N5c2ccccc2)CCC1.[Br-].[Br-]` (stereo partly drawn), the Activity [1] was “inactive”, the IC50 [2] was 30 µM and the Ki [3] was greater than 100 µM. For the same compound, the pKi ([3]; hek293) was less than 4, the Ki [4] was 1.3 µM and the pKi [4] was 5.89. The Ki [5] was 30 µM, the IC50 ([6]; read-out: IC50) was greater than 100 µM and the IC50 ([6]; read-out: pIC50 (converted)) was greater than 100 µM. The pKi ([7]; hek293) was less than 4, the Ki ([7]; read-out: Ki) was greater than 100 µM and the Ki ([8]; read-out: Ki) was 0.72 µM. The Ki ([8]; read-out: pKi (converted)) was 0.794 µM, the IC50 ([9]; read-out: IC50) was 5.3 µM and the IC50 ([9]; read-out: pIC50 (converted)) was 5.13 µM. For the same compound, the Ki [10] was 1.5 µM, the pKi [10] was 5.83 and the IC50 ([11]; read-out: IC50) was 3.3 µM. The IC50 ([11]; read-out: pIC50 (converted)) was 3.31 µM, the Ki [12] was 0.55 µM and the pKi [12] was 6.26. The Activity [13] was “inactive”, the Activity [14] was “inactive” and the Ki [15] was 0.4 µM. For the same compound, the pKi [15] was 6.4, the Ki [16] was 0.32 µM and the pKi [16] was 6.5. The Ki [17] was 4.9 µM, the pKi [17] was 5.31 and the Ki [18] was 1.3 µM. For the same compound, the pKi [18] was 5.89, the IC50 [19] was greater than 100 µM and the pIC50 ([19]; hek293) was less than 4. The IC50 [20] was 3 µM and 2.95 µM, the IC50 ([21]; read-out: IC50) was 2.9 µM and the IC50 ([21]; read-out: pIC50 (converted)) was 2.88 µM. The Ki [22] was 0.56 µM, the pKi [22] was 6.25 and the Ki [23] was 0.66 µM. For the same compound, the pKi [23] was 6.18, the Ki [24] was 1.1 µM and the pKi [24] was 5.96. For the same compound, the Activity [25] was “inactive”, the IC50 ([26]; read-out: IC50) was 3.7 µM and the IC50 ([26]; read-out: pIC50 (converted)) was 3.72 µM. For the same compound, the Activity [27] was “inactive”, the Ki ([28]; read-out: Ki) was 0.59 µM and the Ki ([28]; read-out: pKi (converted)) was 0.631 µM. The Ki [29] was 0.84 µM, the pKi [29] was 6.07 and the IC50 [30] was 4.4 µM. For the same compound, the Ki [31] was 1.2 µM, the pKi [31] was 5.93 and the Ki [32] was 0.724 µM. The pKi [32] was 6.14, the IC50 ([33]; read-out: IC50) was 3 µM and the IC50 ([33]; read-out: pIC50 (converted)) was 3.02 µM. It also gave a Ki [34] of 2.7 µM.
